Activity calls are given as the source filed them. Cut-off read from the data, not from the text of the source, unless noted: active = inhibition above about 30%; inactive = the rest.
Assays:
[1] = HUVEC growth inhibition – cell-based, human, primary screen (AID 575;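 active = viability at or below 30% in both replicate assays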;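 note: 100% = median of untreated cell wells with 0.1% DMSO on each plate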); details: HUVEC proliferation, CellTiter-Glo luminescence, 72 h; at 10 µM; stronger effect = lower value
Summary of the method: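 Test system: primary human umbilical vein endothelial cells; medium: endothelial basal medium with 2% FBS plus growth supplements; dosing: 10 µM compound only; times: 72 h treatment at 37 °C; signal: CTG luminescence; read-out: % viability relative to median vehicle-well signal on each plate; control set: vehicle and MePR control wells; plate: 384-well, collagen-coated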

[2] = growth inhibitors of H69AR lung tumor, primary screen, human, duplicate replicates (AID 580;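 active = viability at or under a set limit in both replicates, limit being median viability minus 3 SD, cut at about 48% in these data, passing the limit was not always enough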;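 note: 100% = mean luminescence of untreated wells and 0% = no signal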); details: H69AR lung tumor cells viability, ATP luminescence, 72 h; at 10 µM; stronger effect = lower value
[3] = reversal of MRP1-mediated doxorubicin resistance, pilot screen, H69AR cells, doxorubicin co-treatment (AID 601;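 active = viability loss from added drug above about 55%, and viability with drug at most 40%, in both replicates, limit read from the data, passing the limit was not always enough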); details: CellTiter-Glo, 72 h, at 10 µM; for differential viability (reversal): stronger effect = higher value
[4] = 384-well plate pilot, post-Golgi transport modulator project, inhibition of yeast transport mutant growth (AID 636; in the data active = inhibition above about 31%); details: absorbance 615 nm, about 18 h, stronger effect = higher value
[5] = growth suppression of yeast trafficking mutant, preliminary HTS, modulators of trafficking downstream of Golgi apparatus project, 1536-format plate, OD 615 nm (AID 637); details: yeast transport mutant growth, absorbance 615 nm, 18 h; stronger effect = higher value
[6] = H69AR cells + 2 uM doxorubicin, measured here: viability with 2 uM doxorubicin, stronger effect = lower value
[7] = H69AR cells, compound alone cytotoxicity

Row | Compound | viability [1] | viability [2] | differential viability (reversal) ([3]; H69AR cells + 2 uM doxorubicin) | viability [3, 6] [%] | viability [3, 7] [%] | inhibition [4] | inhibition [5]
1 | O=C(CSc1nc2c(sc3ccccc32)c(=O)n1Cc1ccco1)NCC1CCCO1 (stereo not drawn) | 78.8% (inactive) | 81.2% (inactive) | -4.63% (inactive) | 85.8 | 81.2 | -1.17% (inactive) | 5.71% (inactive)
2 | COC(=O)Cn1cc(C(=O)c2cccs2)c2ccccc21 | 103% (inactive) | 96.4% (inactive) | 9.54% (inactive) | 86.9 | 96.4 | -2.34% (inactive) | 1.43% (inactive)
3 | CCN(C(=O)c1c(-c2ccccc2)noc1C)c1ccccc1 | 100% (inactive) | 93.8% (inactive) | 9.52% (inactive) | 84.3 | 93.8 | -1.18% (inactive) | 14.9% (inactive)
4 | CNCCC(Oc1ccc(C(F)(F)F)cc1)c1ccccc1 (stereo not drawn) | 54.1% (inactive) | 58.5% (inactive) | -6.63% (inactive) | 65.2 | 58.5 | 2.47% (inactive) | -3% (inactive)
5 | O=C1NC(c2ccccc2)(C(F)(F)F)SC2=NCCCN12 (stereo not drawn) | 102% (inactive) | 97.2% (inactive) | 7.68% (inactive) | 89.6 | 97.2 | 3.82% (inactive) | -6.98% (inactive)
6 | CCOC(=O)CCC(=O)c1c(C)oc2ccc(OC)cc12 | 81.8% (inactive) | 88.4% (inactive) | -5% (inactive) | 93.4 | 88.4 | 1.04% (inactive) | 13.3% (inactive)
7 | O=C1c2ccccc2C(=O)N1CCCCN1CCN(CCCCN2C(=O)c3ccccc3C2=O)CC1 | 93% (inactive) | 97.5% (inactive) | 12.7% (inactive) | 84.8 | 97.5 | -7.33% (inactive) | 6.98% (inactive)
8 | Cc1nc(C)c(C(=O)OCC(=O)N2CCN(c3ccccc3)CC2)s1 | 108% (inactive) | 95.8% (inactive) | 7.64% (inactive) | 88.1 | 95.8 | -4.55% (inactive) | 4.29% (inactive)
9 | Cc1noc(C)c1C(=O)Nc1sc(C)c(C)c1C#N | 105% (inactive) | 95.5% (inactive) | 20.3% (inactive) | 75.2 | 95.5 | -1.97% (inactive) | 2.86% (inactive)
10 | COc1ccc(S(=O)(=O)NC(C)C(=O)Nc2cccc(C(C)=O)c2)cc1 (stereo not drawn) | 114% (inactive) | 98.1% (inactive) | 9.17% (inactive) | 88.9 | 98.1 | -4.8% (inactive) | 0.16% (inactive)
11 | Cc1nn(C)c(C)c1NC(=O)CCSc1nc(-c2ccco2)cc(C(F)(F)F)n1 | 93% (inactive) | 98.8% (inactive) | 3.76% (inactive) | 95 | 98.8 | -2.93% (inactive) | 4.44% (inactive)
12 | O=C1CC(C(=O)Nc2ccc(Br)cc2)C2(CCCC2)O1 (stereo not drawn) | 109% (inactive) | 101% (inactive) | 8.19% (inactive) | 93.1 | 101 | -4% (inactive) | -1.75% (inactive)
13 | CCc1ncc(C(O)c2cccc(OC)c2OC)n1C (stereo not drawn) | 101% (inactive) | 98.7% (inactive) | 11.3% (inactive) | 87.3 | 98.7 | -3.68% (inactive) | 4.13% (inactive)
14 | COC(=O)Cc1c(C)nc2nc(-c3ccccc3)[nH]n2c1=O | 90.8% (inactive) | 102% (inactive) | -4.13% (inactive) | 106 | 102 | 0.53% (inactive) | -5.56% (inactive)
15 | O=C(CN1C(=O)COc2ccccc21)NCCN1CCc2ccccc2C1 | 79.1% (inactive) | 92.9% (inactive) | -3.52% (inactive) | 96.4 | 92.9 | -4.68% (inactive) | -1.59% (inactive)
16 | COC(=O)c1ccccc1NC(=O)N1CCCC1 | 108% (inactive) | 103% (inactive) | 13.2% (inactive) | 90.1 | 103 | -3.2% (inactive) | -5.56% (inactive)
17 | O=C(Cc1ccccc1)Nc1ccc(CN2CCOCC2)cc1 | 105% (inactive) | 97.3% (inactive) | 6.05% (inactive) | 91.2 | 97.3 | -4.67% (inactive) | -2.38% (inactive)
18 | O=C(CSc1nc(-c2ccc(F)cc2)cs1)N1CCOCC1 | 122% (inactive) | 94.4% (inactive) | 19.2% (inactive) | 75.2 | 94.4 | -0.92% (inactive) | 6.67% (inactive)
19 | Cc1ccc(S(=O)(=O)N2CCCC2C(=O)OCc2ccco2)cc1 (stereo not drawn) | 96% (inactive) | 77.2% (inactive) | 0.425% (inactive) | 76.8 | 77.2 | -6.58% (inactive) | -7.62% (inactive)
